We go through six molecules from ChEMBL document CHEMBL3763126, “Development of sigma-1 (σ1) receptor fluorescent ligands as versatile tools to study σ1 receptors” (Eur J Med Chem, 2016).

Experiment [1] can be described thus: Displacement of [3H]-DTG from sigma 2 receptor in Wistar hannover rat liver membrane after 120 mins. Format: cell membranes. In short, it runs like this:
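Six to nine concentrations of test drug, two or three experiments in duplicate; IC50 for inhibition of specific binding, Ki from nonlinear curve fitting.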
(Displacement assays read how much labelled ligand stays bound in the presence of the test substance.)

Experiment [2] deals with T1, Sigma non-opioid intracellular receptor 1 (Homo sapiens, UniProt Q99720). Put plainly: Displacement of 5-(Dimethylamino)-2-{6-[(5-(4-(4-methylpiperidin-1-yl)butyl)naphthalen-2-yl)oxy]hexyl}isoindole-1,3-dione from sigma 1 receptor (unknown origin) expressed in MCF7 cells after 75 mins by flow cytometry.
Experiment [3] has as its target T1, Sigma non-opioid intracellular receptor 1. Put plainly: Displacement of 5-(Dimethylamino)-2-(6-((5-(4-(4-methylpiperidin-1-yl)butyl)-5,6,7,8-tetrahydronaphthalen-2-yl)oxy)hexyl)isoindoline-1,3-dione from sigma 1 receptor (unknown origin) expressed in MCF7 after 75 mins by flow cytometry. In general terms: In flow cytometry, cells or beads pass a laser one at a time.

In experiment [4] the target is Sigma non-opioid intracellular receptor 1 (Cavia porcellus, UniProt Q60492). Put plainly: Displacement of [3H]-pentazocine from sigma 1 receptor in guinea pig brain membrane after 120 mins. It counts as cell membranes. In short, it runs like this: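 IC50 from six to nine drug concentrations, two or three experiments with duplicate samples; Ki obtained by nonlinear curve fitting.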
Chain of Sigma non-opioid intracellular receptor 1 (Cavia porcellus, UniProt Q60492) (Q60492 whole entry): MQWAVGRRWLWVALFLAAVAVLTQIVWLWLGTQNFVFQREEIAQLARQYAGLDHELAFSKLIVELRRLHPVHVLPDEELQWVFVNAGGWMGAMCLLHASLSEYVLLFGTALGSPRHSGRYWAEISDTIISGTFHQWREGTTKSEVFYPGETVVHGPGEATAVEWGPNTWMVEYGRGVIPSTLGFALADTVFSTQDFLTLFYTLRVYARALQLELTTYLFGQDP

T1 sequence (Q99720 whole entry): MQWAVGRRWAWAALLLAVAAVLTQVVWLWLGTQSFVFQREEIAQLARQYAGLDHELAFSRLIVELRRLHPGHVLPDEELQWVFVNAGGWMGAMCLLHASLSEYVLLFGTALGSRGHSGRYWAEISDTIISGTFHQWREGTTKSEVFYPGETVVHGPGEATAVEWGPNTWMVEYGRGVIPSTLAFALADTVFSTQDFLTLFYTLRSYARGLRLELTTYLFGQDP

As usually defined, the Ki is the equilibrium dissociation constant of an inhibitor or competing ligand from its target. High values mean lower affinity, low ones higher affinity. In general, IC50 refers to the concentration needed to halve the response being measured. Higher therefore signals lower potency. Turning to `COc1ccc2c(CCCCN3CCC(C)CC3)cccc2c1`, in experiment [1], the affinity, expressed as Ki, was 17.9 nM. In addition, the 50% inhibitory concentration (IC50) in experiment [2] is 10.6 nM; in experiment [3], 15.5 nM.
Regarding `COc1ccc2c(c1)CCCC2CCCCN1CCC(C)CC1` (stereo not drawn), the Ki was 48.7 nM in experiment [1] and 1.01 nM in experiment [4]. Moreover, the figures for the half-maximal inhibitory concentration (IC50) in experiment [2] and in experiment [3] were 12.1 nM and 11.3 nM, respectively.
With `COc1cc2c(cc1OC)CN(CCCN1CCc3c(OC)cccc3C1=O)CC2`, the affinity in experiment [1], expressed as Ki, was 4.24 nM.
Regarding `CC1CCN(CCCCc2cccc3cc(OCCCCCCN4C(=O)c5ccc(N(C)C)cc5C4=O)ccc23)CC1`, the Ki was found to be 45.6 nM in experiment [1] and 5.2 nM in experiment [4].
For `CC1CCN(CCCCC2CCCc3cc(OCCCCCCN4C(=O)c5ccc(N(C)C)cc5C4=O)ccc32)CC1` (stereo not drawn) the same measures were 48.3 nM and 3.61 nM.
For the molecule `COc1cccc2c1CCCC2CCC(=O)N1CCN(C2CCCCC2)CC1` (stereo not drawn), the affinity in experiment [1] corresponds to a Ki of 179 nM.
